Sampled rows, rich in hits. Any-hit rate of the full collection: about 2.1%.
FID counter – fluorescent intercalator displacement, NS3 helicase counter-screen; DNA fluorescent intercalator displacement, fluorescence; inhibition, % at 7.9 µM; hit rate 0.17% among 290,000; AID 1845; in the data active = inhibition above about 37%;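 also: 0% = vehicle and 100% = reference compound; higher means more ethidium bromide displaced from hairpin DNA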
NS3 helicase inh – inhibitors of Hepatitis C virus NS3 helicase. NS3 helicase DNA unwinding, Cy5 molecular beacon fluorescence. AID 1800. inhibition, % at 10.9 µM. hit rate 0.56% among 290,000;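 active = inhibition above the mean of all tested compounds plus 3 SD, set per campaign, cut at about 35% in these data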;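 also: 0% = DMSO wells and 100% = thioflavine S control wells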
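test system = hepatitis C virus NS3 helicase domain fragment enzyme | reagent = annealed dual-labelled DNA beacon duplex, ATP-started | times = 1 h at 25 °C | detection = Cy5 fluorescence, 0 and 60 min reads | read-out basis = percent inhibition from t60/t0 fluorescence ratio | control set = DMSO and thioflavine S | replication = one well per compound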
VIM-2 inh – blocks Pseudomonas aeruginosa VIM-2 metallo-beta-lactamase; purified VIM-2, nitrocefin hydrolysis, epi-absorbance fluorescence; inhibition, % at 5.6 µM; hit rate 0.89% among 290,000; AID 1527;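 active = inhibition above the mean of all tested compounds plus 3 SD, cutoff set per screening run, cut at about 7.5% in these data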;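 also: red hydrolysis product quenches plate fluorescence so inhibitors raise well fluorescence; 0% = enzyme with DMSO and 100% = DMSO without enzyme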
IMP-1 inhibitor – blocks Pseudomonas aeruginosa IMP-1 metallo-beta-lactamase | purified IMP-1, nitrocefin hydrolysis, epi-absorbance fluorescence | inhibition, % at 5.6 µM | hit rate 0.45% among 290,000;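 active = inhibition above the mean plus 3 SD of all compounds in the same screening run, cut at about 4.5% in these data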;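 also: 0% = IMP-1 with DMSO and 100% = DMSO wells lacking enzyme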
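Test system: recombinant IMP-1 enzyme, purified / Medium: HEPES buffer pH 7.1 with ZnSO4 and Brij 35 / Doses: single dose, 5.6 µM / Times: 25 °C, 15 min preincubation, 25 min reaction / Detection: Epi-absorbance via hydrolysed-nitrocefin quenching of white-plate fluorescence, 480/530 nm, EDTA stop / Evaluation: percent inhibition from optical density relative to buffer-blank wells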
UBC9 SUMO inh – blocks human SUMOylation mediated by UBC9; inhibition, % at 35 µM; HTRF SUMOylation assay, SAE1/SAE2 + UBC9, in vitro; hit rate 0.36% among 290,000; in the data active = inhibition above about 50%, passing the limit was not always enough
Target sequence (P63279 whole entry, looked up): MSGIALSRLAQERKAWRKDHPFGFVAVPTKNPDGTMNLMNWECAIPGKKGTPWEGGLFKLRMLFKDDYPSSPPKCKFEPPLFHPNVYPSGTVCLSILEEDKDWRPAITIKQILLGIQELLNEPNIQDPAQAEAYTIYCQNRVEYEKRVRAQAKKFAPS
An asterisk follows results filed as active; nt = not tested or not shown.

SMILES	FID counter	NS3 helicase inh	VIM-2 inh	IMP-1 inhibitor	UBC9 SUMO inh
COc1cc(OC)cc(-c2nnc(NC(=O)c3ccc4c(c3)OCCO4)o2)c1	-16	10	-6	-3	10
CC(C)(C)c1cc2nc3c(c(=O)n2[nH]1)CN(Cc1ccccc1)C3=O	-7	19	-3	-4	28
O=C(c1ccco1)N1CCN(S(=O)(=O)c2cccc(Cl)c2)CC1	-17	5	-2	-1	7
CC(Cc1c[nH]c2ccccc12)C(=O)NCc1ccco1 (stereo not given)	-5	29	1	2	-8
Cn1c(SCC(=O)Nc2ccccc2)nnc1-c1ccc2nonc2c1	-2	4	-2	-3	-6
CNc1ncc(Cc2ccccc2)s1	1	5	0	40*	6
O=C(O)C1C2C=CC(C2)C1C(=O)Nc1ccc2c(c1)OCCO2 (stereo not given)	2	-20	1	-3	9
CCN1/C(=C/C=C/c2oc3ccc(-c4ccccc4)cc3[n+]2CC)Oc2ccc(-c3ccccc3)cc21	-156	-35	-1	4.6*	33
N=C(N)c1ccc(/C=C/c2ccc(C(=N)N)cc2O)cc1	53*	-16	4	5.7*	36
Cc1ccc(Cn2c(N3CCN(C)CC3)nc3c2c(=O)[nH]c(=O)n3C)cc1	0	-2	1	-2	-5
COc1cc(C2c3sc(=O)[nH]c3SC3C4CCC(C4)C23)ccc1O (stereo not given)	-18	5	8.8*	3	-4
CCc1c(C)c(C#N)c2nc3ccccc3n2c1NCC1CCCO1 (stereo not given)	-22	-3	7.8*	-1	12
CN(C)CCn1c(SCc2ccccc2C#N)nc2c(sc3ccccc32)c1=O	-1	-49	10*	3	16
Cc1ccc(-n2c(-c3cn(C)nc3C)n[nH]c2=S)cc1	-9	10	8.9*	-5	-1
C=CCNC(=O)N1CCCC(C(=O)c2cccc(OC(C)C)c2)C1 (stereo not given)	-24	-1	-1	-2	-2
Cc1ncc([N+](=O)[O-])n1CCOC(=O)c1ccc(Cl)cc1Cl	-2	4	9.7*	-3	-11
CCO[C@H]1OC(C(=O)NC2CC2)=C[C@@H](c2csc3ccccc23)[C@@H]1CCCO	-26	5	-1	-4	-7
O=S(=O)(c1ccc(Cl)cc1)N1CCC(N2CCCCCC2)CC1	10	-5	-2	5.7*	16
COc1ccc(CCNCC(O)COc2cccc(Br)c2)cc1OC (stereo not given)	11	-12	0	-2	-18
CCOc1ccc(N2CSC(=S)N(c3ccc(OCC)cc3)C2)cc1	-8	7	-2	4.7*	10
O=[N+]([O-])c1c(C(Cl)Cl)nn(-c2ccc(Cl)cc2)c1N1CCCCC1	-5	5	-2	-2	0
CCN(CC)CCCNC(=S)N(Cc1cccnc1)Cc1cc2cc(C)cc(C)c2[nH]c1=O	9	-10	12*	1	18
Cc1ccc(-c2c(C(=O)O)c(C(=O)O)c3n2CCC3)cc1	-10	-5	9.8*	-2	2
